{"source": "paper PMC2736393", "about": "(Biochemistry, 2009)", "molecules": {"B1": {"name": "D3K: GRK2 amino terminal point mutant, Asp-3 to lysine (protein)", "chain": "MAKLEAVLADVSYLMAMEKSKATPAARASKKILLPEPSIRSVMQKYLEDRGEVTFEKIFSQKLGYLLFRDFCLKHLEEAKPLVEFYEEIKKYEKLETEEERLVCSREIFDTYIMKELLACSHPFSKSAIEHVQGHLVKKQVPPDLFQPYIEEICQNLRGDVFQKFIESDKFTRFCQWKNVELNIHLTMNDFSVHRIIGRGGFGEVYGCRKADTGKMYAMKCLDKKRIKMKQGETLALNERIMLSLVSTGDCPFIVCMSYAFHTPDKLSFILDLMNGGDLHYHLSQHGVFSEADMRFYAAEIILGLEHMHNRFVVYRDLKPANILLDEHGHVRISDLGLACDFSKKKPHASVGTHGYMAPEVLQKGVAYDSSADWFSLGCMLFKLLRGHSPFRQHKTKDKHEIDRMTLTMAVELPDSFSPELRSLLEGLLQRDVNRRLGCLGRGAQEVKESPFFRSLDWQMVFLQKYPPPLIPPRGEVNAADAFDIGSFDEEDTKGIKLLDSDQELYRNFPLTISERWQQEVAETVFDTINAETDRLEARKKTKNKQLGHEEDYALGKDCIMHGYMSKMGNPFLTQWQRRYFYLFPNRLEWRGEGEAPQSLLTMEEIQSVEETQIKERKCLLLKIRGGKQFVLQCDSDPELVQWKKELRDAYREAQQLVQRVPKMKNKPRSPVVELSKVPLIQRGSANGL"}, "B2": {"name": "L4A: GRK2 amino terminal point mutant, Leu-4 to alanine (protein)", "chain": "B1 chain with K3D, L4A"}, "B3": {"name": "D10A: GRK2 amino terminal point mutant (protein)", "chain": "B1 chain with K3D, D10A"}, "B4": {"name": "V477D: mutation in the AGC kinase C-tail of GRK2, literature (protein, UniProt P25098 1-689, looked up, variant V477D)", "Beta-adrenergic receptor …": "MADLEAVLADVSYLMAMEKSKATPAARASKKILLPEPSIRSVMQKYLEDRGEVTFEKIFSQKLGYLLFRDFCLNHLEEARPLVEFYEEIKKYEKLETEEERVARSREIFDSYIMKELLACSHPFSKSATEHVQGHLGKKQVPPDLFQPYIEEICQNLRGDVFQKFIESDKFTRFCQWKNVELNIHLTMNDFSVHRIIGRGGFGEVYGCRKADTGKMYAMKCLDKKRIKMKQGETLALNERIMLSLVSTGDCPFIVCMSYAFHTPDKLSFILDLMNGGDLHYHLSQHGVFSEADMRFYAAEIILGLEHMHNRFVVYRDLKPANILLDEHGHVRISDLGLACDFSKKKPHASVGTHGYMAPEVLQKGVAYDSSADWFSLGCMLFKLLRGHSPFRQHKTKDKHEIDRMTLTMAVELPDSFSPELRSLLEGLLQRDVNRRLGCLGRGAQEVKESPFFRSLDWQMVFLQKYPPPLIPPRGEDNAADAFDIGSFDEEDTKGIKLLDSDQELYRNFPLTISERWQQEVAETVFDTINAETDRLEARKKAKNKQLGHEEDYALGKDCIMHGYMSKMGNPFLTQWQRRYFYLFPNRLEWRGEGEAPQSLLTMEEIQSVEETQIKERKCLLLKIRGGKQFILQCDSDPELVQWKKELRDAYREAQQLVQRVPKMKNKPRSPVVELSKVPLVQRGSANGL"}}, "key": {"[1]": {"assay": "Circular dichroism of GRK2 peptides", "type": "physicochemical", "settings": "16 µM peptide in PBS pH 7.0, 4°C", "how_it_was_run": "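Far-UV CD spectra recorded at 4°C over 200–280 nm in a 1.0 cm pathlength cuvette (1 nm/min, 4 s response, 1 nm bandwidth). Test peptide was diluted to 16 µM in PBS pH 7.0 with varying trifluoroethanol. Observed ellipticity was converted to molar ellipticity using mean residue weight, path length and concentration. Relative helix content was deduced from these spectra.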"}, "GRK2 (β2AR substrate)": {"biological_target": "T1, GRK2 (β2AR substrate) (Bos taurus, UniProt P21146)", "T1 sequence (P21146 1-689)": "B1 chain with K3D", "assay": "Inhibition of GRK2 phosphorylation of β2AR by GRK peptides", "type": "biochemical"}, "[2]": {"biological_target": "T2, GRK2 (rhodopsin substrate) (Bos taurus, UniProt P21146)", "T2 sequence (P21146 1-689)": "B1 chain with K3D", "assay": "Inhibition of GRK2 phosphorylation of Rho* by GRK peptides", "type": "biochemical", "settings": "1-15 µM rhodopsin, 60 µM peptide; 3 independent experiments", "how_it_was_run": "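Sf9-expressed, purified GRK2 (20 nM) phosphorylated 1–15 µM light-activated rhodopsin with or without 60 µM test peptide. Products were resolved by SDS-PAGE and autoradiographed, then bands were excised and scintillation-counted. Values are mean ± SD from three experiments.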"}, "[3]": {"biological_target": "T2, GRK2 (rhodopsin substrate)", "settings": "cited from earlier work"}, "[4]": {"system": "β2-adrenergic receptor (β2AR)", "assay": "Phosphorylation of purified β2AR by purified GRK2 mutants", "type": "biochemical, human", "settings": "50 nM β2AR in mixed micelles, 20 nM GRK2, 10 µM isoproterenol, 0.2 mM ATP, 30°C; 3 experiments"}, "rhodopsin (Rho*)": {"system": "rhodopsin (Rho*)", "assay": "Phosphorylation of light-activated rhodopsin", "type": "biochemical", "settings": "COS-1 lysates, 2-20 min, 30°C; autoradiography (Fig. 1B)"}, "GPCR": {"system": "GPCR", "settings": "cited from earlier work"}}, "note": "Where a chain is given by its changes, count along the chain named. Numbers in names are those of the source. No end group written: not given here.", "data": [{"molecule": "MADLEAPLADVYSL [Pro peptide]", "values": [{"measurement": "helix formation", "setting": "[1]; in solution without TFE (0% TFE)", "result": "minimal helical formation in solution"}, {"measurement": "helix formation", "setting": "[1]; in the presence of TFE (25-50%)", "result": "no helix formation was observed"}]}, {"molecule": "MADLEAVLADVYSL [GRK2 peptide]", "values": [{"measurement": "IC50", "setting": "GRK2 (β2AR substrate)", "result": "~50", "unit": "µM"}, {"measurement": "Km change", "setting": "[2]", "result": "no change in the Km"}]}, {"molecule": "MELENIVANTLLK [GRK5 peptide, reference compound]", "values": [{"measurement": "effect on GRK2-mediated β2AR phosphorylation", "setting": "GRK2 (β2AR substrate); 200 µM peptide, 3 experiments (Fig. 4E)", "result": "no significant effect"}, {"measurement": "effect on GRK2-mediated phosphorylation of rhodopsin", "setting": "[3]", "result": "no effect"}]}, {"molecule": "B1", "values": [{"measurement": "decrease in β2AR phosphorylation activity vs wild-type GRK2", "setting": "[4]", "result": "~ 60%"}, {"measurement": "ability to phosphorylate Rho*", "setting": "rhodopsin (Rho*)", "result": "completely defective in their ability to phosphorylate Rho*"}]}, {"molecule": "B2", "values": [{"measurement": "decrease in β2AR phosphorylation activity vs wild-type GRK2", "setting": "[4]", "result": "90–95%"}]}, {"molecule": "B3", "values": [{"measurement": "decrease in β2AR phosphorylation activity vs wild-type GRK2", "setting": "[4]", "result": "90–95%"}, {"measurement": "ability to phosphorylate Rho*", "setting": "rhodopsin (Rho*)", "result": "completely defective in their ability to phosphorylate Rho*"}]}, {"molecule": "B4", "values": [{"measurement": "receptor phosphorylation and receptor-mediated activation", "setting": "GPCR; GRK2 AGC kinase C-tail mutation", "result": "defective in receptor phosphorylation and receptor-mediated activation"}, {"measurement": "activity against non-receptor substrates", "setting": "GPCR", "result": "reduced activity against non-receptor substrates"}]}]}
